# The sample as a whole holds a higher share of hits than the screen did.
# NALP1 inh: inhibitors of NALP1 inflammasome in yeast; inhibition, % at 10 µM; 0.61% of 280,000 active; S. cerevisiae NALP1/ASC/caspase-1 growth, X-gal OD620, 72 h; in the data active = inhibition mostly above about 24%, no sharp cut-off; inactive = mostly below about 32%
# L major viab: reduces viability of Leishmania major promastigotes | 9% of 200,000 active | inhibition, % at 10 µM | resazurin fluorescence viability | AID 1063; in the data active = inhibition above about 50%;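 note: promastigotes grown with compound for 44 hours at 28 °C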
# T cruzi repl: blocks replication of Trypanosoma cruzi | T. cruzi beta-gal in NIH3T3, luminescence, 90 h | 1.4% of 300,000 active | AID 1885 | inhibition, % (test concentration not listed);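 active = mean inhibition across valid replicates above about 55%, limit read from the data; inconclusive = mean below that limit but half or more replicates reach it; inactive = mean below it, under half of replicates reach it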;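 note: signal also drops with host cell toxicity which is not excluded here; 0% = plate median of DMSO wells and 100% = zero luminescence signal; higher percent means less beta-gal luminescence so fewer parasites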
#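 Assay system: NIH/3T3 host cells with β-galactosidase reporter T. cruzi; input: 5,000 host fibroblasts per well; compound: single 50 nL compound addition per well in DMSO; timing: ≥90 h infection period, 3 h prior cell attachment; measured by: GalScreen β-gal luminescence, detergent lysis, 60 min; evaluation: percent inhibition of parasite-derived β-gal signal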
# Calb FLC: affects C. albicans growth with fluconazole; growth inhibition, % (concentration not given with the values); 0.57% of 300,000 active; C. albicans CaCi-2 + fluconazole, Alamar Blue growth, 48 h;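 active = growth inhibition above about 58% in most replicates, limit read from the data, passing the limit was not always enough; inconclusive = exactly half the replicates above a set limit; inactive = most replicates below a set limit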;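 note: all wells also contain fluconazole at 8 µg/ml as a sub-toxic cotreatment; 0% = median of DMSO wells and 100% = median of geldanamycin control wells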
# NLRP3 yeast inh: blocks the NALP3 inflammasome reconstituted in yeast. Yeast reconstituted NLRP3/ASC/caspase-1, beta-gal luminescence, 24 h. inhibition, % at 10 µM. 0.39% of 330,000 active. AID 2825;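 active = inhibition of 50% or more; inactive = inhibition below 50%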;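 note: plate controls were induced DMSO wells for no effect and uninduced yeast grown without galactose for full effect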
# PolyA inh: blocks polyadenylation in yeast reporter cells | S. cerevisiae SKY197-pL101 polyadenylation reporter, beta-gal luminescence; efflux-impaired pdr1/pdr3 knockout yeast; score 100 = 6 SD above DMSO | activity score, % at 12 µM | 0.02% of 300,000 active | AID 1875;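 active = lowest replicate activity score at least 50, where 100 means six control SD above control mean; inconclusive = lowest score under 50 but half or more replicates reach 50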;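 note: yeast exposed to compound for 9 h at 30 °C; higher score means more reporter readthrough which indicates perturbed polyadenylation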
# The depositor's hits bear a star; u = inconclusive; x = no result shown.
SMILES,NALP1 inh,L major viab,T cruzi repl,Calb FLC,NLRP3 yeast inh,PolyA inh
CCOC(=O)C1(Cc2ccccc2C(F)(F)F)CCN(C2CCN(C(C)C)CC2)CC1,12,99*,x,-9,20,4
Cc1ccc(C(=O)Nc2ccc(C(=O)N/N=C/c3c[nH]c4ccccc34)cc2)cc1,17,73*,-31,-5,13,2
COc1ccc(NS(=O)(=O)c2c(F)cc(F)c(Cl)c2F)cc1S(=O)(=O)N1CCCCC1,27,-6,-18,-5,4,u
CCCCNc1cc(C)nc(NCc2ccccc2)n1,8,101*,39,-4,35,0
O=C(Nc1ccn(-c2ccccc2)n1)c1ccc(S(=O)(=O)N2CCCCCC2)cc1,1,66*,42,33,36,9
COc1ccc(NC(=O)CSCC(=O)Nc2nnc(C)s2)cc1,x,x,1,-5,-1,-2
Cc1ccc(S(=O)(=O)Cc2ccc(C(=O)N3CCN(Cc4ccccc4)CC3)o2)cc1,x,99*,6,10,14,26
O=C(CN(Cc1ccco1)Cc1cccs1)N1CCN(S(=O)(=O)c2cccc(F)c2)CC1,x,x,x,x,20,x
O=C(CCN1C(=O)/C(=C/c2ccccc2Cl)SC1=S)NC1C=CS(=O)(=O)C1 (stereo not given),15,x,-28,-1,14,4
CC(C)c1ccc(/C=N/NC(=O)c2nnn(-c3nonc3N)c2CSC2=NCCS2)cc1,34,97*,2,10,25,-6
COCCn1c(COc2ccc(C)cc2)nc2ccccc21,21,19,4,-40,28,-12
CC1CCCN(C(C(=O)NC2CCCCC2)c2cc3c(cc2[N+](=O)[O-])OCO3)C1 (stereo not given),15,95*,-1,9,21,-6
O=C(c1ccc(CNS(=O)(=O)c2ccccc2)cc1)N1CCN(Cc2ccccc2)CC1,6,72*,10,-3,14,-13
C=CCN(CC=C)C(=O)c1cc(Cl)ccc1[N+](=O)[O-],22,51*,4,-13,-15,4
O=C(NC1(C(=O)NC2CCCCC2)CCCCC1)c1ccc2c(c1)OCO2,7,93*,-18,5,7,8
CSc1ccc(/C=C(\C#N)C(=O)NC2CCCCC2C)cc1 (stereo not given),30,55*,-11,2,1,-1
Cc1ccccc1-c1ncc(CN2CCC(CO)(CCCc3ccccc3)CC2)cn1,0,2,33,-5,27,7
O=C(N/N=C/C=C/c1ccccc1)NC1CCCCC1,16,2,7,-2,22,-13
CCCCCC(=O)Nc1cc(S(=O)(=O)N2CCOCC2)ccc1N1CCN(C)CC1,20,x,64*,-6,14,-8
CN(C)c1ccc(CNCCC2(O)CCOC(C)(C)C2)cc1 (stereo not given),x,-4,x,x,8,x
O=[N+]([O-])c1ccc(/C=N/Nc2ncccc2[N+](=O)[O-])s1,x,x,-27,1,1,-36
NC(N)=N/N=C/c1ccccc1,18,26,62*,-2,-4,-8
CCOC(=O)C1(CCOC)CCN(C(C)CCc2ccc(OC)cc2)CC1 (stereo not given),9,91*,17,4,11,0
CC(=O)c1cc(-c2nc3ccccc3n2C)n(C)c1,8,16,-13,-4,7,-8
O=C(c1ccccc1[N+](=O)[O-])n1cnc2ccccc21,6,-2,-12,9,-1,-6
SMILES,NALP1 inh,L major viab,T cruzi repl,Calb FLC,NLRP3 yeast inh,PolyA inh
CCN=C1SC(CC(=O)Nc2sc3c(c2C#N)CCCC3)C(=O)N1CC (stereo not given),1,5,5,-5,12,20
COc1cc(OC)cc(C(=O)NC(C(=O)N2CCc3ccccc3C2)C(C)C)c1 (stereo not given),4,x,10,3,11,31
Cc1cc(Cl)c(OCCCCNC(C)(C)C)c(Br)c1,35,98*,29,-9,12,13
c1ccc(CCNC2=NCCS2)cc1,9,x,52,-2,11,-15
O=C(NCCCN1CCN(c2cccc(Cl)c2)CC1)c1ccc(N2CCCC2=O)cc1,22,97*,4,-1,9,7
CCCOc1ccc2oc(=O)c3c(c2c1)CCCN3C(=O)CN1CCN(C(=O)c2ccco2)CC1,1,8,-18,15,-3,6
O=C(Nc1cc(S(=O)(=O)N2CCOCC2)ccc1-n1cncn1)c1ccc(Cl)cc1,0,x,63*,10,-7,-9
COc1ccccc1NS(=O)(=O)c1ccc(N/N=C/C=C/c2ccccc2[N+](=O)[O-])c([N+](=O)[O-])c1,-4,50*,24,0,16,0
COc1ccc(NC(=O)c2ccc3c(=O)n(CC4CCCO4)c(=S)[nH]c3c2)c(OC)c1 (stereo not given),-6,x,-5,11,18,21
Cc1ccc(N/N=C/c2ccc3c(c2)OCCO3)cc1Cl,13,0,11,102*,26,-5
COc1ccc(CN(Cc2ccccn2)S(=O)(=O)c2ccc(-n3cnnn3)cc2)cc1,1,9,5,-2,-10,-18
CCC(=O)Nc1cccc(C(=O)Nc2nccs2)c1,10,14,-5,9,-12,5
CC(=O)N1CCOc2ccc(S(=O)(=O)N3CCC(C(=O)Nc4ccc(F)cc4)CC3)cc21,17,x,4,-14,0,8
COc1cccc(C(=O)NC2CC3CCCC(C2)N3Cc2ccc(C)cc2)c1 (stereo not given),-1,x,10,-26,14,18
O=S(=O)(NCC(Nc1ccc(Cl)cc1)c1ccccc1)c1ccc(Cl)cc1 (stereo not given),22,58*,32,-16,3,-22
COc1ccc(OC)c(NC(=O)c2cccc(Cn3cc(Br)c([N+](=O)[O-])n3)c2)c1,26,100*,64*,6,13,-16
CCN1CCCC1CNC(=O)C(=O)Nc1cccc(OC)c1 (stereo not given),24,53*,8,-5,-9,20
CN(C)c1ccc(C(=S)N2CCCCCC2)cc1,12,76*,0,-26,-5,-12
NNC(=O)C(=O)NCCCN1CCOCC1,-16,-7,4,18,12,17
COc1ccc(C2CC(c3cccs3)=NN2c2ccc(C=O)cc2)cc1 (stereo not given),18,92*,24,2,x,6
CCOc1ccc2c(c1)C(C)=CC(C)(C)N2C(=O)Nc1ccccc1,3,50*,15,4,10,15
CN1CCN(/N=C/c2ccc(OCc3ccccc3)cc2)CC1,25,x,24,-5,37,-19
O=C(COc1ccc(/C=N/NC(=O)c2ccncc2)cc1)Nc1ccc([N+](=O)[O-])cc1,17,x,-8,27,10,-13
O=C(CSc1cccc2cccnc12)Nc1ccc(S(=O)(=O)N2CCOCC2)cc1,8,x,63*,1,15,-6

# Source: PubChem
